Test results from paper PMC10996840 (RSC Advances, 2024).
“And” between values parts separate entries of the source, which are not always exact repeats. Equal values may be shown once. Read-outs that look alike come from different tables or passages of the source. Blank lines part the entries; values can stand above or below the molecule they belong to.

How the values were obtained:
HepG2 cells = test: MTT cytotoxicity assay against HepG2 cells; format: cell-based, human
Method in brief: (§1)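 Cells kept in RPMI-1640 with L-glutamine at 37 °C under 5% CO2. Plated at 5 × 10^4 cells per well in triplicate. Next day they received test compound at 0.01, 0.1, 1, 10 and 100 μM. Viability read by MTT. IC50 came from a nonlinear dose–response fit of % viability against concentration.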

MCF-10A cells = test: MTT cytotoxicity assay against normal MCF-10A cells; format: cell-based; details: for IC50: Homo sapiens, MCF-10A, read-out: IC50 ± SD MCF-10A; for IC50 ± SD MCF-10A: MTT assay, normal MCF-10A cells, mean ± SD, n = 3
Method in brief: as §1

PIM-1 kinase [1] = biological target: T1, PIM-1 kinase (Homo sapiens, UniProt P11309); test: PIM-1 kinase inhibitory assay; format: biochemical; details: for % of PIM-1 inhibition: concentration not given
MCF-7 cells [2] = test: Annexin V/PI staining flow cytometry; format: cell-based, human; details: MCF-7 cells treated at IC50 = 0.57 μM, 48 h
Method in brief: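 MCF-7 cells seeded at 3–5 × 10^5 per well, incubated overnight, then exposed to test compound for 48 h. Supernatant and cells collected and rinsed in ice-cold PBS. Resuspended in annexin binding buffer (CaCl2, NaCl, Hepes/NaOH, pH 7.4) with annexin V-FITC (1:100) and PI (10 μg mL−1), kept 30 min in the dark, then analysed on a FACSCalibur flow cytometer.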

MCF-7 cells [3] = test: DNA content flow cytometry cell cycle analysis; format: cell-based, human; details: MCF-7 cells treated at IC50 = 0.57 μM, 48 h
[4] = tested on: P53, Bax, caspases-3,8,9, Bcl-2 and PIM-1 gene expression in MCF-7 cells; test: RT-PCR of apoptosis-related genes; format: cell-based, human; details: MCF-7, IC50 = 0.57 μM, 48 h, normalized to β-actin, control = 1
Method in brief: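 MCF-7 cells treated with test compound for 48 h, then taken for RT-PCR of apoptosis-related genes. Ct values were normalised to β-actin to give relative expression as fold change versus untreated control (set to 1). Values average three independent runs.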

PIM-1 kinase [5] = biological target: T1, PIM-1 kinase; details: read-out: IC50 ± SD PIM-1 kinase inhibition; previously reported value ref 32; cited from earlier work
[6] = read-out: IC50 ± SD HepG2, MTT assay, liver cancer HepG2 cells, mean ± SD, n = 3

T1 sequence (P11309 whole entry): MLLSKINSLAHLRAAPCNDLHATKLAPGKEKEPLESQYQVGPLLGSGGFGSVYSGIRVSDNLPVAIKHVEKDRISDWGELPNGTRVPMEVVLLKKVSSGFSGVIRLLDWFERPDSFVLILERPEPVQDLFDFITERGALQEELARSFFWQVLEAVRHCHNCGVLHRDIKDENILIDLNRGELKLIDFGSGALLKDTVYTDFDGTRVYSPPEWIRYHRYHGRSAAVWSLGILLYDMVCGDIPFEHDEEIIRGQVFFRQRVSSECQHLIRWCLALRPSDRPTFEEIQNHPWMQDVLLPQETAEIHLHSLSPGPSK

SMILES: N#Cc1c(-c2ccc(Cl)cc2)c2c(=O)[nH]c(CCl)nc2n(C2CCCCC2)c1=O [Compound 6, 2-(Chloromethyl)-5-(4-chlorophenyl)-8-cyclohexyl-4,7-dioxo-3,4,7,8-tetrahydropyrido[2,3-d]pyrimidine-6-carbonitrile]
IC50 (MCF-10A cells): 43500 ± 2900 nM
IC50 ± SD MCF-10A (MCF-10A cells): non-toxic
IC50 (PIM-1 kinase [1]): 34.6 ± 0.18 nM
% of PIM-1 inhibition (PIM-1 kinase [1]): 89.6 ± 2.1%

SMILES: N#Cc1c(-c2ccc(Cl)cc2)c2c(=O)[nH]cnc2n(C2CCCCC2)c1=O [Compound 9, 5-(4-Chlorophenyl)-8-cyclohexyl-4,7-dioxo-3,4,7,8-tetrahydropyrido[2,3-d]pyrimidine-6-carbonitrile]
IC50 (HepG2 cells; [6]): 4600 ± 340 nM

SMILES: N[C@H]1CC[C@H](Nc2nc(Nc3cccc(C(F)(F)F)c3)c3c(=O)[nH]ccc3n2)CC1 [SKI-O-068]
IC50 (PIM-1 kinase [5]): 123 ± 14 nM

SMILES: CN[C@@H]1C[C@H]2O[C@@](C)([C@@H]1OC)n1c3ccccc3c3c4c(c5c6ccccc6n2c5c31)C(=O)NC4 [Staurosporine, reference compound]
IC50 (HepG2 cells; Homo sapiens, HepG2, read-out: IC50 ± SD HepG2): 5070 ± 360 nM

More lines, main results first:

IC50 (PIM-1 kinase [1]): 11.4 ± 0.13 nM
% of PIM-1 inhibition (PIM-1 kinase [1]): 97.8 ± 1.8%
SMILES: N#Cc1c(-c2ccc(Cl)cc2)c2c(=O)[nH]c(-c3ccc(Cl)cc3Cl)nc2n(C2CCCCC2)c1=O [Compound 4, 5-(4-Chlorophenyl)-8-cyclohexyl-2-(2,4-dichlorophenyl)-4,7-dioxo-3,4,7,8-tetrahydropyrido[2,3-d]pyrimidine-6-carbonitrile]
IC50 (HepG2 cells; [6]): 1130 ± 190 nM
IC50 (MCF-10A cells): 47600 ± 3100 nM
IC50 ± SD MCF-10A (MCF-10A cells): non-toxic
early apoptosis (Q4) (MCF-7 cells [2]): 22.11%
increase of cell apoptosis versus untreated control (MCF-7 cells [2]): 58.29 fold and 58.3 fold
late apoptosis (Q2) (MCF-7 cells [2]): 14.03%
total apoptosis (MCF-7 cells [2]; untreated control 0.62%): 36.14%
cell population at G2/M phase (MCF-7 cells [3]; control 18.86%): 4.47%
cell population at G1 phase (MCF-7 cells [3]; control 48.37%): 56.36%
Bax gene expression fold change [4]: 6.7 fold
Bcl-2 gene expression fold change [4]: 0.11 fold
P53 gene expression fold change [4]: 7.9 fold
PIM-1 gene expression fold change [4]: 0.31 fold
caspase-3 gene expression fold change [4]: 11.2 fold
caspase-8 gene expression fold change [4]: 1.23 fold
caspase-9 gene expression fold change [4]: 8.9 fold

IC50 (PIM-1 kinase [1]): 17.2 ± 0.2 nM
% of PIM-1 inhibition (PIM-1 kinase [1]): 94.6 ± 2.1%
SMILES: N#Cc1c(-c2ccc(Cl)cc2)c2c(=O)[nH]c(=S)[nH]c2n(C2CCCCC2)c1=O [Compound 10, 5-(4-Chlorophenyl)-8-cyclohexyl-4,7-dioxo-2-thioxo-1,2,3,4,7,8-hexahydropyrido[2,3-d]pyrimidine-6-carbonitrile]
IC50 (MCF-10A cells): ≥ 50000 nM
IC50 ± SD MCF-10A (MCF-10A cells): non-toxic

IC50 (PIM-1 kinase [1]): 21.4 ± 0.24 nM
% of PIM-1 inhibition (PIM-1 kinase [1]): 92.1 ± 1.9%
SMILES: N#Cc1c(-c2ccc(Cl)cc2)c2c(=O)[nH]nnc2n(C2CCCCC2)c1=O [Compound 11, 5-(4-Chlorophenyl)-8-cyclohexyl-4,7-dioxo-3,4,7,8-tetrahydropyrido[2,3-d][1,2,3]triazine-6-carbonitrile]
IC50 (MCF-10A cells): ≥ 50000 nM
IC50 ± SD MCF-10A (MCF-10A cells): non-toxic
